Source: PubChem
Most compounds without a hit are left out; they make up all but 12% or so of the library.
WT yeast gro inh: growth inhibition of WT strain, primary screen, mitochondrial fusion inhibitor project, WT and mutant strains, chemical genetic; mitochondrial fusion phenotypic screen; inhibition, % at 10 µM; 190,000 compounds, 2.1% hits; in the data active = inhibition above about 58%; tested in S. cerevisiae
Lmaj promast: Leishmania major promastigote growth inhibition, primary screen; Leishmania major promastigotes, resazurin fluorescence viability; inhibition, % at 10 µM; 200,000 compounds, 9% hits; in the data active = inhibition above about 50%;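 note: promastigotes grown with compound for 44 hours at 28 °C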
ROMK primary: ROMK potassium channel modulators, primary screen, cell-based, thallium flux, MLSMR library; 130,000 compounds, 2% hits; AID 1918, 2009; Tet-inducible ROMK, thallium flux fluorescence; actives lie on both sides; B-score at 10 µM;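 active = signal ratio slope over the read window, or its plate-corrected B-score, at least 3 SD from the plate mean, either direction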;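 note: B-score of the F/F0 ratio slope over 7 to 12 s after thallium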
KCC2 mod: KCC2 cotransporter modulators, thallium flux, primary screen, cell-based, HEK293 KCC2, FluoZin-2 fluorescence, MLSMR; Solute carrier family 12 member 5 (Homo sapiens), Q9H2X9; 190,000 compounds, 2.2% hits; KCC2 cells, thallium flux FluoZin-2 fluorescence; B-score of Tl+ flux slope (higher = more flux/activation; lower = inhibition) at 10 µM; AID 1456, 2008;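 active = thallium flux slope and its plate-corrected score both differing from the plate sample mean at a set confidence after two filtering rounds, in either direction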;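 note: slope of fluorescence scaled to starting intensity during 10 to 20 s after thallium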
Target sequence (Q9H2X9 whole entry, looked up): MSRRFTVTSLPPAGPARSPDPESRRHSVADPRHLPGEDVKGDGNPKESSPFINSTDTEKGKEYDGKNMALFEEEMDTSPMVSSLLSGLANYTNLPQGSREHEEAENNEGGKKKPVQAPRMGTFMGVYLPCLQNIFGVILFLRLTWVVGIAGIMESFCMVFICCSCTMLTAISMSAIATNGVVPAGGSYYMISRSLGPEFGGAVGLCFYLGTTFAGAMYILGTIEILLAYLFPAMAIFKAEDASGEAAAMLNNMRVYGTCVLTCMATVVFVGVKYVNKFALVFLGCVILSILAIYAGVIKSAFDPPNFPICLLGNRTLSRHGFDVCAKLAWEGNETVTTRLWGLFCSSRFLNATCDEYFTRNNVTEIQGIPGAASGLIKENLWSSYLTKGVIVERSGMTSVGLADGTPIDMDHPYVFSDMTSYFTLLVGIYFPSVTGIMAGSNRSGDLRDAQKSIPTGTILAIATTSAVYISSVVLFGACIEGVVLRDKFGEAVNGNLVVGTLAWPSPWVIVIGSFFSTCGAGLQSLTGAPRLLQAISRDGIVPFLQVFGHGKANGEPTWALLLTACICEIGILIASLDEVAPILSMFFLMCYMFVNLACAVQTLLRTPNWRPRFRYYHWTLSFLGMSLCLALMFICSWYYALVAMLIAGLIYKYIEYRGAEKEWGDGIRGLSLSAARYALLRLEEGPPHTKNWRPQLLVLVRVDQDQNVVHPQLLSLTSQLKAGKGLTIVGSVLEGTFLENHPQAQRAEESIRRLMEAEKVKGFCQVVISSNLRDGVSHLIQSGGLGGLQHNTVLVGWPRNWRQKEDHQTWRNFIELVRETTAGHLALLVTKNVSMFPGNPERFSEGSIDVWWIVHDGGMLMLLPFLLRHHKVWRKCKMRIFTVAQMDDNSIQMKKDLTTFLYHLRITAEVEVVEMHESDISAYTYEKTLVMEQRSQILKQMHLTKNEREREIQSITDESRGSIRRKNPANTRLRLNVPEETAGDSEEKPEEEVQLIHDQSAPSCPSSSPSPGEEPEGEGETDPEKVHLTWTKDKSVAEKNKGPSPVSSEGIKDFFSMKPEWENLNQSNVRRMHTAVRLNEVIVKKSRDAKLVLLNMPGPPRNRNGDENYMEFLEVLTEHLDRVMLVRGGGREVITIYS
Diaphorase inh: diaphorase inhibitors and chemical oxidizers, primary screen, counter-screen for diaphorase-coupled primary assays, biochemical, uHTS, resorufin fluorescence. diaphorase resazurin-to-resorufin fluorescence, NADH, 16 min; bacterial (C. kluyveri) enzyme, not human. inhibition, % at 20 µM. 190,000 compounds, 0.69% hits;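 active = primary screen inhibition at 20 µM above a set limit, cut at about 50% in these data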;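 note: plate controls were DMSO with full reaction for no effect and wells lacking NADH for full effect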
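controls = No-NADH positive control and DMSO neutral control | system = Clostridium kluyveri diaphorase enzyme | timing = reaction incubation of 16 min at room temperature | signal = resorufin fluorescence 544/590 nm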
Diaph act CS: compounds boosting diaphorase resazurin reduction – biochemical, uHTS, resorufin fluorescence, counter-screen for diaphorase-coupled primary assays, primary screen | Diaphorase/resazurin coupled assay, 16 min; hits give high values; 1 = vehicle wells, 0 = NADH-free wells | activation factor at 20 µM | 190,000 compounds, 0.005% hits;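 active = diaphorase activity raised at least twofold by the compound at 20 µM; inactive = activation factor below 2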
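Material: Clostridium kluyveri diaphorase, purified enzyme; Quantity: enzyme 0.07 U/mL final; Medium: HEPES pH 7.4 buffer with MgCl2 and Tween 20; Dosing: single compound dose of 20 µM, 1% DMSO final; Schedule: 16 min reaction at room temperature; Measured by: red resorufin fluorescence at 544/590 nm excitation/emission.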
* hit, by the source's call; . = no result shown.

SMILES	WT yeast gro inh	Lmaj promast	ROMK primary	KCC2 mod	Diaphorase inh	Diaph act CS
CCOC(=O)/C(C#N)=C/c1c(N2CCN(Cc3ccc4c(c3)OCO4)CC2)nc2c(C)cccn2c1=O	.	.	.	0.18	.	.
c1ccc(-c2nc(N3CCN(c4ccccc4)CC3)nc(-n3ccnc3)n2)cc1	68*	67*	-1.2	-0.83	2	1
CC(=O)Nc1ccc(NC(=O)N2CCCCC2)cc1	-6	-8	.	.	-4	1
CC1(C)Cc2ccccc2-c2nnc(-c3ccccc3)n21	15	5	.	-1.3	13	0.9
CCC(=O)Nc1ccccc1Nc1cc(C#N)c(C#N)cc1[N+](=O)[O-]	.	.	.	.	22	0.8
CC1=CC2=NC(=O)/C(=C\c3cccn3CCOc3cccc(C)c3)C(=N)N2O1	38	13	-0.33	-1.5	24	0.8
CCOC(=O)C1CCCN(Cc2ccc3c(c2)OCO3)C1 (stereo not given)	-3	92*	.	-0.23	-3	1
CC(C)(C)c1ccc(S(=O)(=O)Nc2cccc(C3OCCCO3)c2)cc1	45	86*	-1.6	-1.2	18	0.8
CCOc1cc(CNCc2ccncc2)cc(Br)c1OCc1ccc(F)cc1	48	93*	.	.	13	0.9
CN(Cc1ccccc1)c1ncnc2ccc(Br)cc12	21	13	-4.7*	-2.8	3	1
CC(CCc1ccccc1)NC(=O)Cc1ccc([N+](=O)[O-])cc1 (stereo not given)	7	65*	.	-1.5	10	0.9
O=C(Cn1cnc2c(oc3ccccc32)c1=O)N1CCCc2ccccc21	-3	-1	-0.84	-0.26	-1	1
Cc1cc(O)c(/C=N/Nc2ccccc2)c(=O)o1	11	76*	.	.	17	0.8
COc1cccc(CNc2ccc([N+](=O)[O-])c(NCC(=O)O)n2)c1	3	-9	0.24	-0.47	20	0.8
O=C(NCc1cccnc1)c1ccc([N+](=O)[O-])o1	4	94*	0.0099	0.021	-2	1
COc1cc(OC)c(NC(=O)Cn2cccc2)cc1Cl	-4	-1	-0.11	.	11	0.9
Cc1c(NC(=O)c2cccs2)cccc1C(=O)O	7	81*	.	0.77	16	0.8
CCOc1ccc(NC(=S)Nc2ccc3nsnc3c2)cc1	2	23	0.002	0.72	54*	0.5
C/C(=N\NC(=O)CNC(=O)c1ccc2c(c1)OCO2)c1ccco1	-15	53*	0.38	1.7	15	0.9
O=C(CN1CCCCC1)Nc1ccc(S(=O)(=O)N2CCCCCC2)cc1	7	8	.	0.076	10	0.9
S=C(Nc1ccc(Nc2ccccc2)cc1)Nc1ccccn1	81*	47	0.76	0.72	20	0.8
COc1ccc(OC)c(C2C(C(=O)c3ccco3)=C(O)C(=O)N2CCCN2CCOCC2)c1 (stereo not given)	.	.	-0.26	.	.	.
CCCCOc1ccc(CONS(=O)(=O)c2ccc(NC(C)=O)cc2)cc1Cl	74*	14	.	-0.22	23	0.8
Clc1cccc(-c2nc(NCCCN3CCOCC3)c3ccccc3n2)c1	24	80*	-2.6	-0.019	-18	1.2
CCN(CC(O)Cn1c2ccccc2c2ccccc21)S(=O)(=O)c1ccc(F)cc1 (stereo not given)	65*	13	-0.011	0.79	26	0.7
SMILES	WT yeast gro inh	Lmaj promast	ROMK primary	KCC2 mod	Diaphorase inh	Diaph act CS
Cc1ccc(-c2nc(SCC(=O)Nc3cc(S(=O)(=O)N4CCCCC4)ccc3Cl)n[nH]2)cc1	18	58*	-0.53	-0.61	21	0.8
O=[N+]([O-])c1nn(-c2ccc(Cl)cc2)n(O)c1=NCc1cccnc1	6	96*	0.026	1.1	9	0.9
CCOc1ccc(Cl)cc1CSc1ncn[nH]1	-7	4	-1.1	0.86	10	0.9
Cc1ccc(NC(=O)COc2ccc(Br)cn2)cc1	.	.	0.67	1.4	.	.
COc1cccc(C(=O)NCCCn2ccnc2)c1	0	2	-0.043	0.7	1	1
O=C(CN(Cc1ccccc1)S(=O)(=O)c1ccc2c(c1)OCCO2)N/N=C/c1ccc(F)cc1	32	8	-1.2	-0.52	11	0.9
Cc1ccc2nc(-c3ccccc3)c(-c3ccccc3)nc2c1	65*	2	0.11	0.048	20	0.8
Brc1ccc2c(c1)OCCOCCOc1cc(Br)ccc1OCCOCCOCCO2	80*	101*	.	.	26	0.7
COC(=O)c1sc(-c2ccccc2)cc1NC(=O)c1ccccc1	-13	-2	.	-0.78	12	0.9
CC(C)CNS(=O)(=O)c1ccc(CCC(=O)N2CCN(Cc3ccc4c(c3)OCO4)CC2)cc1	-12	0	.	-0.72	1	1
COc1ccc(C(CC(=O)O)NS(=O)(=O)c2ccc(C)cc2)cc1OC (stereo not given)	-20	1	.	0.12	16	0.8
CCOc1ccccc1Nc1nnc(C)c(=O)[nH]1	3	3	0.075	.	7	0.9
COC(=O)c1c(NC(NC(=O)C(C)(C)C)C(Cl)(Cl)Cl)sc2c1CCC2 (stereo not given)	71*	51*	.	-1.1	5	1
N#C/C=C(/N)N1CCN(c2ccc(Cl)c(Cl)c2)CC1	27	70*	.	.	6	0.9
CC12CCC(c3c(C(=O)Nc4nccs4)nn(-c4ccccc4)c31)C2(C)C (stereo not given)	76*	100*	.	1.6	9	0.9
CC1(c2ccccc2)CC(C)(C)N2C(=O)/C(=C3\SC(=S)NC3=O)c3cccc1c32 (stereo not given)	61*	9	.	20*	43	0.6
